The record followed here is ChEMBL document CHEMBL1142953, “Calcitonin gene-related peptide analogues with aza and indolizidinone amino acid residues reveal conformational requirements for antagonist activity at the human calcitonin gene-related peptide 1 receptor” (J Med Chem, 2007).

The source made the active and inactive calls. The calls are words filed in the database; no cut-off is given here. Where a SMILES comes first, the peptide text is derived from it.

As usually defined, the inhibition is the drop in the measured response relative to a control, in per cent. The term IC50 denotes the point on the concentration scale where inhibition reaches its midpoint.

What all share (assay type): functional, cell-based
The target of test [1] is Calcitonin gene-related peptide type 1 receptor (Homo sapiens) (UniProt Q16602). The test can be described thus: (§1) Antagonist activity against human CGRP1 expressed in HEK293 cells assessed as inhibition of human alpha-CGRP-promoted cAMP production. Also on record: concentration or dose not given beside the values. The note with it: concentration not given here. In outline:
(§2)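 HEK293 cells stably expressing CRLR, seeded at 5000 cells/well. Cells preincubated with peptide analogues for 15 min at 37 °C, then stimulated with 0.5 nM α-CGRP for 15 min at 37 °C. cAMP measured with a fluorescence-based kit. Peptides tested up to 100 µM. At least three independent experiments in triplicate, analysed by nonlinear curve fitting; mean ± SEM.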

Test [2] has the same target. The test is described as follows: Partial agonist activity at human CGRP1 expressed in HEK293 cells assessed by measuring cAMP production upto 1 uM. Summed up:
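HEK293 cells stably expressing CRLR were exposed to CGRP27-37 analogues up to 1 µM without α-CGRP. cAMP production was measured with a fluorescence-based kit as the read-out.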
For orientation: Changes in cAMP serve as a functional read-out for many G protein-coupled receptors.

Test [3] has as its target Calcitonin gene-related peptide type 1 receptor (Homo sapiens, UniProt O60894+Q16602). The description is as §1. Summed up:
as §2

Test [4] deals with Calcitonin gene-related peptide type 1 receptor (Homo sapiens) (UniProt Q16602). The test is described as follows: Antagonist activity against human CGRP1 expressed in HEK293 cells assessed as inhibition of human alpha-CGRP-promoted cAMP production upto 100 uM. Summed up:
as §2

Sequence of Calcitonin gene-related peptide type 1 receptor (Q16602 whole entry, one chain of several): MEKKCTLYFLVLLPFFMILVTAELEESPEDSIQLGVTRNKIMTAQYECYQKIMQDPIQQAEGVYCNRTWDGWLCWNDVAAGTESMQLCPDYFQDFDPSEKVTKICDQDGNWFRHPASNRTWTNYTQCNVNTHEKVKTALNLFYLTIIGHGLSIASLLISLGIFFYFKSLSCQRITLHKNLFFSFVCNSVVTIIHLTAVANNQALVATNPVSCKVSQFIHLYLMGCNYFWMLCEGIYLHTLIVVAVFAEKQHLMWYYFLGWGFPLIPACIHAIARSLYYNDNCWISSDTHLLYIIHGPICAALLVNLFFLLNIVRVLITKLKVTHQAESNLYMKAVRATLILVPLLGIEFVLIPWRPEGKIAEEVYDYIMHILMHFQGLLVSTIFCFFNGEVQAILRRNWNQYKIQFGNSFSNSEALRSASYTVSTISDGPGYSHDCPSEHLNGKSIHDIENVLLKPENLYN
Sequence of Calcitonin gene-related peptide type 1 receptor (Homo sapiens) (Q16602 whole entry): as the sequence (Q16602 whole entry, one chain of several) above

With `CC(C)[C@H](NC(=O)[C@H](CC(=O)O)NC(=O)[C@@H](NC(=O)[C@@H]1CCCN1C(=O)[C@@H](NC(=O)[C@H](N)Cc1ccccc1)C(C)C)[C@@H](C)O)C(=O)NCC(=O)N1CCC[C@H]1C(=O)N[C@@H](Cc1ccccc1)C(=O)NN(C)C(=O)N[C@@H](Cc1ccccc1)C(N)=O`, the inhibition in test [1] was 51%. The outcome in test [2] was inactive.

Consider `CC(C)[C@H](NC(=O)[C@H](CC(=O)O)NC(=O)[C@@H](NC(=O)[C@@H]1CCCN1C(=O)[C@@H](NC(=O)[C@@H](N)Cc1ccccc1)C(C)C)[C@@H](C)O)C(=O)NNC(=O)N1CCC[C@H]1C(=O)N[C@@H](Cc1ccccc1)C(=O)N[C@@H](C)C(=O)N[C@@H](Cc1ccccc1)C(N)=O`, for which the IC50 in test [3] is 67.6 nM.

As for `CC(C)[C@H](NC(=O)N(CC(=O)O)NC(=O)[C@@H](NC(=O)[C@@H]1CCCN1C(=O)[C@@H](NC(=O)[C@@H](N)Cc1ccccc1)C(C)C)[C@@H](C)O)C(=O)NCC(=O)N1CCC[C@H]1C(=O)N[C@@H](Cc1ccccc1)C(=O)N[C@@H](C)C(=O)N[C@@H](Cc1ccccc1)C(N)=O` (HELM PEPTIDE1{F.V.P.T.[O=C(O)CN(N[*:1])C(=O)[*:2]].V.G.P.F.A.F.[am]}$$$$V2.0), the inhibition in test [1] was 59%. For the same compound, the IC50 in test [3] was 380 nM. The result in test [2] was inactive.

Regarding `CC(C)[C@H](NC(=O)[C@H](CC(=O)O)NC(=O)[C@@H](NC(=O)[C@@H]1CCCN1C(=O)[C@@H](NC(=O)[C@H](N)Cc1ccccc1)C(C)C)[C@@H](C)O)C(=O)NNC(=O)N1CCC[C@H]1C(=O)N[C@@H](Cc1ccccc1)C(=O)N[C@@H](C)C(=O)N[C@@H](Cc1ccccc1)C(N)=O`, the inhibition in test [1] was determined as 70%. Moreover, the result in test [2] was inactive.

For the compound `CC(C)[C@H](NC(=O)[C@H](CC(=O)O)NC(=O)[C@@H](NC(=O)[C@@H]1CCCN1C(=O)[C@@H](NC(=O)N(N)Cc1ccccc1)C(C)C)[C@@H](C)O)C(=O)NCC(=O)N1CCC[C@H]1C(=O)N[C@@H](Cc1ccccc1)C(=O)N[C@@H](C)C(=O)N[C@@H](Cc1ccccc1)C(N)=O`, in test [1], the inhibition worked out at 69%. Besides, the IC50 in test [3] was 589 nM. Besides, in test [2], the outcome was inactive.

Regarding `CC(C)[C@H](NC(=O)[C@H](CC(=O)O)NC(=O)[C@@H](NC(=O)[C@@H]1CCCN1C(=O)[C@@H](NC(=O)[C@@H](N)Cc1ccccc1)C(C)C)[C@@H](C)O)C(=O)NCC(=O)N1CCC[C@H]1C(=O)N[C@@H](Cc1ccccc1)C(=O)NN(C)C(=O)N[C@@H](Cc1ccccc1)C(N)=O`, the IC50 in test [3] was 3550 nM.

With H-PTDVGPFAF-NH2, in test [1], the inhibition was determined as 81%. Besides, the IC50 in test [3] is 776 nM.

For the compound `CC(C)[C@H](NC(=O)[C@H](CC(=O)O)NC(=O)[C@@H](NC(=O)[C@@H]1CCCN1C(=O)[C@@H](NC(=O)[C@@H](N)Cc1ccccc1)C(C)C)[C@@H](C)O)C(=O)NCC(=O)N1CCC[C@H]1C(=O)N[C@@H](Cc1ccccc1)C(=O)N[C@@H](C)C(=O)N[C@@H](Cc1ccccc1)C(N)=O`, the inhibition in test [1] worked out at 68%. For the same compound, the outcome in test [2] was inactive.

As for `CC(C)[C@H](NC(=O)[C@H](CC(=O)O)NC(=O)[C@@H](NC(=O)[C@@H]1CCCN1)[C@@H](C)O)C(=O)NCC(=O)N1CCCN1C(=O)N[C@@H](Cc1ccccc1)C(=O)N[C@@H](C)C(=O)N[C@@H](Cc1ccccc1)C(N)=O` (HELM PEPTIDE1{P.T.D.V.G.[O=C(N1CCCN1[*:1])[*:2]].F.A.F.[am]}$$$$V2.0), the inhibition in test [1] stood at 68%. Further, the IC50 in test [3] is 4470 nM.

Turning to `CC(C)[C@H](NC(=O)[C@H](CC(=O)O)NC(=O)[C@@H](NC(=O)[C@@H]1CCCN1C(=O)[C@@H](NC(=O)[C@H](N)Cc1ccccc1)C(C)C)[C@@H](C)O)C(=O)NCC(=O)N1CCC[C@H]1C(=O)NN(Cc1ccccc1)C(=O)N[C@@H](C)C(=O)N[C@@H](Cc1ccccc1)C(N)=O`, in test [1], the inhibition worked out at 69%. Moreover, in test [2], the outcome was inactive.

In the case of `CC(C)[C@H](NC(=O)[C@H](CC(=O)O)NC(=O)[C@@H](NC(=O)[C@@H]1CCCN1C(=O)[C@@H](NC(=O)[C@@H](N)Cc1ccccc1)C(C)C)[C@@H](C)O)C(=O)N[C@H]1C[C@H]2CCC[C@@H](C(=O)N[C@@H](Cc3ccccc3)C(=O)N[C@@H](C)C(=O)N[C@@H](Cc3ccccc3)C(N)=O)N2C1=O`, the result in test [4] and in test [2] was inactive.

`CC(C)[C@H](NC(=O)[C@H](CC(=O)O)NC(=O)[C@@H](NC(=O)[C@@H]1CCCN1C(=O)[C@@H](NC(=O)[C@@H](N)Cc1ccccc1)C(C)C)[C@@H](C)O)C(=O)N[C@H]1CC[C@H]2CC[C@@H](C(=O)N[C@@H](Cc3ccccc3)C(=O)N[C@@H](C)C(=O)N[C@@H](Cc3ccccc3)C(N)=O)N2C1=O`: the inhibition in test [1] came to 70%. In test [3], the IC50 was 107 nM. The outcome in test [2] was inactive.

`CC(C)[C@H](NC(=O)[C@H](CC(=O)O)NC(=O)[C@@H](NC(=O)[C@@H]1CCCN1C(=O)[C@@H](NC(=O)[C@@H](N)Cc1ccccc1)C(C)C)[C@@H](C)O)C(=O)NCC(=O)N1CCC[C@@H]1C(=O)N[C@@H](Cc1ccccc1)C(=O)N[C@H]1C[C@H]2C[C@@H](c3ccccc3)C[C@@H](C(N)=O)N2C1=O`: the outcome in test [4] and in test [2] was inactive.

For `CC(C)[C@H](NC(=O)[C@H](CC(=O)O)NC(=O)[C@@H](NC(=O)[C@@H]1CCCN1C(=O)[C@@H](NC(=O)[C@@H](N)Cc1ccccc1)C(C)C)[C@@H](C)O)C(=O)NCC(=O)N[C@H]1CC[C@H]2CC[C@@H](C(=O)N[C@@H](C)C(=O)N[C@@H](Cc3ccccc3)C(N)=O)N2C1=O`, the outcome in test [4] and in test [2] was inactive.

Consider `CC(C)[C@H](NC(=O)[C@H](CC(=O)O)NC(=O)[C@@H](NC(=O)C1CCCN1C(=O)[C@@H](NC(=O)[C@@H](N)Cc1ccccc1)C(C)C)[C@@H](C)O)C(=O)NCC(=O)N[C@H]1C[C@H]2C[C@@H](c3ccccc3)C[C@@H](C(=O)N[C@@H](C)C(=O)N[C@@H](Cc3ccccc3)C(N)=O)N2C1=O` (some centres undefined), for which the result in test [4] and in test [2] was inactive.

Consider `CC(C)[C@H](NC(=O)[C@H](CC(=O)O)NC(=O)[C@@H](NC(=O)[C@@H]1CCCN1C(=O)[C@@H](NC(=O)[C@@H](N)Cc1ccccc1)C(C)C)[C@@H](C)O)C(=O)NCC(=O)N1CCC[C@H]1C(=O)NN(Cc1ccccc1)C(=O)N[C@@H](C)C(=O)N[C@@H](Cc1ccccc1)C(N)=O`, for which the IC50 in test [3] was 5750 nM.

As to `CC(C)[C@H](NC(=O)[C@@H](N)Cc1ccccc1)C(=O)N1CCC[C@@H]1C(=O)N[C@H](C(=O)N[C@@H](CC(=O)O)C(=O)N[C@H]1C[C@H]2CCC[C@@H](C(=O)N3CCC[C@H]3C(=O)N[C@@H](Cc3ccccc3)C(=O)N[C@@H](C)C(=O)N[C@@H](Cc3ccccc3)C(N)=O)N2C1=O)[C@H](C)O`, the result in test [4] and in test [2] was inactive.
